Calls of active or inactive are those of the source. No cut-off for these calls is given here.
Columns and labels:
[1] = biological target: Fibroblast growth factor receptor 3 (Homo sapiens) (UniProt P22607); assay: Inhibition of human recombinant GST-fused FGFR3 expressed in baculovirus expression system using poly-Glu-Tyr (4:1) as substrate measured after 10 mins in presence of gamma-[33P]-ATP by scintillation counting analysis
In short: (§1)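 GST-fused kinase domains were expressed in baculovirus and purified on glutathione-Sepharose. 10 min at ambient temperature, stopped with EDTA. Filter binding and scintillation counting. IC50 by linear regression of percent inhibition.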

[2] = system: BaF3; assay: Antiproliferative activity against mouse BaF3 cells expressing PTC3-RET assessed as cell growth inhibition measured after 72 hrs by Alamar Blue assay; details: BaF3, 72 h
[3] = system: HUVEC; assay: Antiproliferative activity against bFGF-stimulated HUVEC cells assessed as cell growth inhibition measured after 24 hrs by BrdUrd incorporation based spectrophotometric analysis; details: Homo sapiens
[4] = system: BaF3; assay: Antiproliferative activity against mouse BaF3 cells expressing NPM-ALK assessed as cell growth inhibition measured after 72 hrs by Alamar Blue assay; details: BaF3, 72 h
[5] = system: BaF3; assay: Antiproliferative activity against mouse BaF3 cells expressing Tel-IGF-1R assessed as cell growth inhibition measured after 72 hrs by Alamar Blue assay; details: BaF3, 72 h
[6] = system: BaF3; assay: Antiproliferative activity against mouse BaF3 cells expressing Bcr-ABL assessed as cell growth inhibition measured after 72 hrs by Alamar Blue assay; details: BaF3, 72 h
[7] = system: BaF3; assay: Antiproliferative activity against mouse BaF3 cells expressing Trp-MET assessed as cell growth inhibition measured after 72 hrs by Alamar Blue assay; details: BaF3, 72 h
[8] = system: BaF3; assay: Antiproliferative activity against mouse BaF3 cells expressing ERBB2 V659E mutant assessed as cell growth inhibition measured after 72 hrs by Alamar Blue assay; details: BaF3, 72 h
[9] = system: BaF3; assay: Antiproliferative activity against mouse BaF3 cells assessed as cell growth inhibition measured after 72 hrs by Alamar Blue assay; details: BaF3, 72 h
[10] = system: BaF3; assay: Antiproliferative activity against mouse BaF3 cells expressing FLT3-ITD assessed as cell growth inhibition measured after 72 hrs by Alamar Blue assay; details: BaF3, 72 h
[11] = biological target: Cyclin-dependent kinase 1 (Homo sapiens) (UniProt P06493); assay: Inhibition of human recombinant GST-fused CDK1 expressed in baculovirus expression system using poly-Glu-Tyr (4:1) as substrate measured after 10 mins in presence of gamma-[33P]-ATP by scintillation counting analysis; in short: as §1
[12] = biological target: Hepatocyte growth factor receptor (Homo sapiens) (UniProt P08581); assay: Inhibition of human recombinant GST-fused c-MET expressed in baculovirus expression system using poly-Glu-Tyr (4:1) as substrate measured after 10 mins in presence of gamma-[33P]-ATP by scintillation counting analysis; in short: as §1
[13] = system: BaF3; assay: Antiproliferative activity against mouse BaF3 cells expressing KIT D816V mutant assessed as cell growth inhibition measured after 72 hrs by Alamar Blue assay; details: BaF3, 72 h
[14] = system: HUVEC; assay: Antiproliferative activity against VEGF-stimulated HUVEC cells assessed as cell growth inhibition measured after 24 hrs by BrdUrd incorporation based spectrophotometric analysis; details: Homo sapiens
[15] = system: BaF3; assay: Antiproliferative activity against mouse BaF3 cells expressing Tel-PDGFRbeta assessed as cell growth inhibition measured after 72 hrs by Alamar Blue assay; details: BaF3, 72 h
[16] = system: BaF3; assay: Antiproliferative activity against mouse BaF3 cells expressing Tel-FGFR3 assessed as cell growth inhibition measured after 72 hrs by Alamar Blue assay; details: BaF3, 72 h
[17] = biological target: T1, Vascular endothelial growth factor receptor 2 (Homo sapiens, UniProt P35968); assay: Inhibition of VEGF-induced human VEGFR2 autophosphorylation transfected in CHO cells measured after 2 hrs by chemiluminescence assay; assay type: cell-based
[18] = biological target: T1, Vascular endothelial growth factor receptor 2; assay: Inhibition of human recombinant GST-fused VEGFR2 kinase domain transphosphorylation expressed in baculovirus expression system using poly-Glu-Tyr (4:1) as substrate measured after 10 mins in presence of gamma-[33P]-ATP by scintillation counting analysis
[19] = system: BN472 cell; assay: Induction of apoptosis in rat BN472 cell implanted in Brown-Norway rat assessed as effect on caspase 3 level at 100 mg/kg, po qd measured upto 14 days by microscopic analysis; assay type: functional, organism-based; details: time <= 14.0 day
In short: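 BN472 fragments were grown in mammary fat pads of female Brown-Norway rats and dosed orally for 14 days. Hoechst dye was given i.v. 2 min before sacrifice. Excised tumors were cut as 10 micron frozen sections, blocked with 10 % normal goat serum/0.1 % Triton X-100 and stained with rabbit anti-rat caspase 3 (1:10), then a TRITC or FITC secondary. Read by fluorescence microscopy.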

[20] = species on record: Mus musculus; assay: Antiangiogenic activity in C57BL/6jNpa mouse harbouring mouse B16-BL6 cells assessed as reduction in K-trans level measured after 3 days by DCE-MRI assay relative to control; assay type: functional; set-up: scale not given: the % may be the effect or the level left; details: time 3 day
In short: (§2)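 C57BL/6JNpa mice bearing B16/BL6 cervical lymph-node metastases, at least 8 per group, anaesthetized and given contrast agent; DCE-MRI Ktrans and iAUEC (permeability) and Vp (plasma volume) measured before and again after daily treatment; change per mouse recorded, mean ± SEM, one-way ANOVA with Holm-Sidak comparisons versus vehicle.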

[21] = system: BN472 cell; assay: Antitumor activity against rat BN472 cell implanted in Brown-Norway rat assessed as reduction in perfused blood vessels at 100 mg/kg, po qd measured upto 14 days by Hoechst staining based microscopic analysis; assay type: functional, organism-based; details: time <= 14.0 day
In short: (§3)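 BN472-bearing Brown-Norway rats dosed orally; Hoechst dye i.v. shortly before sacrifice to mark perfused vessels; tumors cryosectioned at 10 micron, blocked in 10 % goat serum/0.1 % Triton X-100, stained with rabbit anti-Ki67 (1:200) or anti-caspase 3 (1:10) and fluorescent secondary antibodies; fluorescence microscopy.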

[22] = species on record: Mus musculus; assay: Antiangiogenic activity in C57BL/6jNpa mouse harbouring mouse B16-BL6 cells assessed as reduction in K-trans level by measuring T/C ratio measured after 3 days by DCE-MRI assay; assay type: functional; details: time 3 day; in short: as §2
[23] = species on record: Mus musculus; assay: Antiangiogenic activity in C57BL/6jNpa mouse harbouring mouse B16-BL6 cells assessed as reduction in iAUEC level measured after 3 days by DCE-MRI assay relative to control; assay type: functional; set-up: scale not given: the % may be the effect or the level left; details: time 3 day; in short: as §2
[24] = species on record: Mus musculus; assay: Antiangiogenic activity in C57BL/6jNpa mouse harbouring mouse B16-BL6 cells assessed as reduction in tumor plasma volume by measuring T/C ratio measured after 3 days by DCE-MRI assay; assay type: functional; details: time 3 day; in short: as §2
[25] = system: B16-BL6; assay: Antitumor activity against mouse B16-BL6 cells implanted in C57BL/6jNpa mouse assessed as metastatic tumor growth inhibition by measuring T/C ratio at 100 mg/kg, po qd administered started on day 7 post implantation measured after 21 days relative to control; assay type: functional; details: time 7-21 day
In short: (§4)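 Female C57BL/6JNpa mice, 50000 B16/BL6 cells intradermally in both ear pinnae; primary tumor area (mm²) imaged days 7, 14, 21; randomized day 7 into groups of 5-6, oral dosing in PEG200 or PEG300 vehicle daily (or every 2 days) for 14 days; day 21 cervical lymph nodes weighed, metastasis lysates assayed for TIE-2 by ELISA; T/C ratios.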

[26] = species on record: Mus musculus; assay: Antiangiogenic activity in C57BL/6jNpa mouse harbouring mouse B16-BL6 cells assessed as reduction in tumor plasma volume measured after 3 days by DCE-MRI assay relative to control; assay type: functional; set-up: scale not given: the % may be the effect or the level left; details: time 3 day; in short: as §2
[27] = system: B16-BL6; assay: Antitumor activity against mouse B16-BL6 cells implanted in C57BL/6jNpa mouse assessed as primary tumor growth inhibition by measuring T/C ratio at 100 mg/kg, po qd administered started on day 7 post implantation measured after 21 days; assay type: functional; details: time 7-21 day; in short: as §4
[28] = system: B16-BL6; assay: Antitumor activity against mouse B16-BL6 cells implanted in C57BL/6jNpa mouse assessed as metastatic tumor growth inhibition at 100 mg/kg, po qd administered started on day 7 post implantation measured after 21 days relative to control; assay type: functional, organism-based; details: time 7-21 day; in short: as §4
[29] = system: B16-BL6; assay: Antitumor activity against mouse B16-BL6 cells implanted in C57BL/6jNpa mouse assessed as primary tumor growth inhibition at 100 mg/kg, po qd administered started on day 7 post implantation measured after 21 days relative to control; assay type: functional, organism-based; details: time 7-21 day; in short: as §4
[30] = species on record: Mus musculus; assay: Antiangiogenic activity in C57BL/6jNpa mouse harbouring mouse B16-BL6 cells assessed as reduction in iAUEC level by measuring T/C ratio measured after 3 days by DCE-MRI assay; assay type: functional; details: time 3 day; in short: as §2
[31] = system: BN472 cell; assay: Antitumor activity against rat BN472 cell implanted in Brown-Norway rat assessed as reduction in perfused blood vessels at 100 mg/kg, po qd measured upto 14 days by Ki67 staining based microscopic analysis; assay type: functional, organism-based; details: time <= 14.0 day, in the assay text read “Hoechst dye staining” for “Ki67 staining”; in short: as §3

IC50 [2] [nM]	IC50 [4] [nM]	IC50 [5] [nM]	IC50 [6] [nM]	IC50 [7] [nM]	IC50 [8] [nM]	IC50 [9] [nM]	IC50 [10] [nM]	IC50 [13] [nM]	IC50 [15] [nM]	IC50 [16] [nM]	SMILES	IC50 [3] [nM]	IC50 [14] [nM]	also measured
297	1150	1290	7180	5120	3850	> 10000	35	1470	2.3	1560	CCN(CC)CCNC(=O)c1c(C)[nH]c(/C=C2\C(=O)Nc3ccc(F)cc32)c1C [SUNITINIB]	> 3000	7	inhibition [1]: Active; inhibition [11]: Active; inhibition [12]: Active
											CCN1CCN(Cc2ccc(NC(=O)Nc3ccc(Oc4cc(NC)ncn4)cc3)cc2C(F)(F)F)CC1 [AST-487]			IC50 [17]: 230 nM; IC50 [18]: 3 nM
> 10000	> 10000	> 10000	> 10000	> 10000	> 10000	> 10000	> 10000	> 10000	76	> 10000	Clc1ccc(Nc2nnc(Cc3ccncc3)c3ccccc23)cc1.O=C(O)CCC(=O)O	> 3000	7.1	Activity [19]: Active; Activity [20]: 51%; Activity [21]: Active; T/C [22]: 0.49; Activity [23]: 33%; T/C [24]: 0.67; T/C [25]: 0.34; Activity [26]: 33%; T/C [27]: 0.44; Activity [28]: Active; Activity [29]: Active; T/C [30]: 0.61; Activity [31]: Active

Source: ChEMBL document CHEMBL5252510, “A Novel Potent Oral Series of VEGFR2 Inhibitors Abrogate Tumor Growth by Inhibiting Angiogenesis” (J Med Chem, 2016)
